This note sets out measurements from ChEMBL document CHEMBL1949610, “Selection of cyclic-peptide inhibitors targeting Aurora kinase A: problems and solutions” (Bioorg Med Chem, 2011).

Assay [1] addresses T1, Aurora kinase A (Homo sapiens) (UniProt O14965).
T1 sequence (whole entry): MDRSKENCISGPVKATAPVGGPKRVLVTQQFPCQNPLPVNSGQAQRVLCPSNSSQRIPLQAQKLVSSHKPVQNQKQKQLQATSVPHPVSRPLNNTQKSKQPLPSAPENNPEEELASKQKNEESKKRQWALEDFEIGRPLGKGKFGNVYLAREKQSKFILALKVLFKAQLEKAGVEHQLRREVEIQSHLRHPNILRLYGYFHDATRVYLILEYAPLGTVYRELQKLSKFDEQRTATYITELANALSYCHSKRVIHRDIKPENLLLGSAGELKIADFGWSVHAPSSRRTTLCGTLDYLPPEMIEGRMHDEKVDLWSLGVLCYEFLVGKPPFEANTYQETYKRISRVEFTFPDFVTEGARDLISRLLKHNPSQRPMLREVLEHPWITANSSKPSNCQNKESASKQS
Kind of assay: Competitive inhibition of human aurora A using kemptide as a substrate by double reciprocal plot analysis. In outline: (§1)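 Kinetics run in duplicate: 0.5 nM Aurora A, 100 μM [γ-³²P]ATP, Kemptide at 25, 50 and 200 μM, inhibitor at 0, 10 and 50 μM, in 20 mM MOPS, 10 mM MgCl, pH 7, 0.01% BSA, 2.5% DMSO. Data shown as double-reciprocal plots and fit to competitive, noncompetitive, mixed and uncompetitive models.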

A further assay addresses T2, Aurora kinase A (Homo sapiens, UniProt O14965).
T2 sequence (O14965 whole entry): T1 sequence (whole entry)
In words: Mixed type inhibition of human aurora A using kemptide as a substrate by double reciprocal plot analysis. The method, boiled down:
as §1

Assay [2] concerns the target T1, Aurora kinase A (Homo sapiens). In words: Un-competitive inhibition of human aurora A using kemptide as substrate by double reciprocal plot analysis. In outline: as §1
Assay [3] has the same target. Kind of assay: Inhibition of human aurora A assessed as [gamma-33P]ATP incorporation into kemptide substrate at 10 uM after 40 mins by liquid scintillation counting.
In assay [4] the target is Dual specificity protein kinase CLK2 (Homo sapiens) (UniProt P49760). Kind of assay: Inhibition of CLK2 assessed as [gamma-33P]ATP incorporation into AKRRRLSSLRA substrate at 10 uM after 40 mins by liquid scintillation counting.
Dual specificity protein kinase CLK2 (Homo sapiens), sequence (P49760 whole entry, looked up): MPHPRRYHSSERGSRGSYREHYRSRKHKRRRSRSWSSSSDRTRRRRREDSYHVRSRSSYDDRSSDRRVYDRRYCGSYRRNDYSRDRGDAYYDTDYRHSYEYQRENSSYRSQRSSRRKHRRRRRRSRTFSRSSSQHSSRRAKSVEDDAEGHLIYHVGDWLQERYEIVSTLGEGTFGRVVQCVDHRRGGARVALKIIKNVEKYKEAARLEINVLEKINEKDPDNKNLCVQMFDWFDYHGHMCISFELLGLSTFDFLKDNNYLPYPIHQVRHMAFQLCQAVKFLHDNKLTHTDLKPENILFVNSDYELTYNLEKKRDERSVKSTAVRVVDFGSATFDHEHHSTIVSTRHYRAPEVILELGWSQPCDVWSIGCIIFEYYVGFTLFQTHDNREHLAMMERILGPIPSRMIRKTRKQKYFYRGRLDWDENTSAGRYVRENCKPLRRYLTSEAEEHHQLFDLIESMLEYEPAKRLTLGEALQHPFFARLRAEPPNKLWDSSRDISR
Assay [5] in a line: Inhibition of PKA assessed as [gamma-33P]ATP incorporation into kemptide substrate at 10 uM after 40 mins by liquid scintillation counting.

Active and inactive are the calls of the source. No cut-off for these calls is given here. Positions of bridges follow the written chain, without caps; N, C: chain ends. Residues, ends and D or L forms follow the SMILES beside them.

The molecule `CC(C)C[C@@H]1NC(=O)[C@H](Cc2c[nH]c3ccccc23)NC(=O)[C@H](Cc2c[nH]c3ccccc23)NC(=O)[C@@H]2CCCN2C(=O)[C@H](CCCNC(=N)N)NC(=O)[C@H]([C@@H](C)O)NC(=O)[C@@H](N)CSSC[C@@H](C(=O)NCC(N)=O)NC1=O` (H-CTRPWWLCG-NH2; disulfide 1-8) yielded a Kic in assay [1] of 10.4 µM. This molecule also displayed an inhibitory constant (Ki) at Aurora kinase A of 27.2 µM. In assay [2], the Kiuc was found to be 17.6 µM. Moreover, the inhibition entry in assay [3] was “Active”. Also, the inhibition entry in assay [4] and in assay [5] was “inactive” each time.
On to `CC(C)C[C@@H]1NC(=O)[C@H](Cc2ccccc2)NC(=O)[C@H](CCCNC(=N)N)NC(=O)[C@@H]2CCCN2C(=O)[C@@H](N)CSSC[C@@H](C(=O)NCC(N)=O)NC(=O)[C@H](Cc2c[nH]c3ccccc23)NC(=O)[C@@H]2CCCN2C1=O` (H-CPRFLPWCG-NH2; disulfide 1-8), for which, in assay [3], the inhibition result was “Active”. For the same molecule, the inhibition entry in assay [4] and in assay [5] was “inactive” in each case.

The term Ki denotes a dissociation constant, usually derived from enzyme kinetics or from competition with a known ligand. Low readings indicate tighter binding, high ones weaker binding.
